Test results: PubChem BioAssay
The source made the active and inactive calls.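 Rule for the calls, unless noted: active = fluorescence slope after compound addition differing from the mean of all screened samples at 99.7% confidence, in either direction; inactive = the rest.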

How the values were obtained:
[1] = inhibitors of TNFa-induced NFkB p65 translocation, primary screen, imaging, HUVEC, MLSMR starter and 10KST1 sets (AID 438;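 active = inhibition above 20% together with a positive visual image hit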;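 note: compound added about 3h40 before a 20 min TNFalpha stimulation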;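 for inhibition: signal is the nuclear over cytoplasmic p65 intensity ratio per well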); conditions: HUVEC TNFa-induced p65 nuclear translocation; cell count: measured here: nuclei count (cytotoxicity indicator), at 2.08 µM; inhibition: at 2 µM, stronger effect = higher value, 0% TNFa-plus-vehicle, 100% no-TNFa wells
[2] = inhibitors of mutant huntingtin aggregation, primary screen, imaging, exon1htt(103Q)mCFP cells, high-content imaging (AID 483;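 active = visual image review flags a hit and inhibition of aggregation exceeds 20%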;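 note: compound exposure lasted 3 days before fixation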;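 for nuclei count: percent of the per-plate median nuclei count of sample wells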); conditions: exon1htt(103Q)mCFP cell line, aggregate imaging, at 2 µM; inhibition of aggregation: stronger effect = higher value; nuclei count: measured here: cell count, toxicity
[3] = inhibitors of E-selectin induction by TNFa, primary screen, imaging, HUVEC, immunofluorescence, MLSMR starter and 10KST1 sets (AID 487;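 active = visually confirmed hit in the image check and inhibition above 20%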;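 for inhibition: signal is fraction of cell area covered by stained E-selectin grains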;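 for nuclei count: 100% = median nuclei count of all wells on the same plate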); conditions: HUVEC TNFalpha-induced E-selectin immunofluorescence imaging, at 2 µM; inhibition: stronger effect = higher value; nuclei count: measured here: cell number, toxicity
[4] = target: Voltage-gated potassium channel subunit beta-2 (Rattus norvegicus) (UniProt P62483); assay: KvBeta enzyme negative modulators, primary screen, biochemical, NADPH fluorescence (AID 622;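 active = fluorescence slope higher than the sample average by over 3 SD, cut at about -0.22 in these data, passing the limit was not always enough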;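 note: slope of raw intensity against log time taken from 70 to 1610 s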); conditions: recombinant KvBeta, 4-cyanobenzaldehyde reduction, at 10 µM, stronger effect = higher value
Chain of Voltage-gated potassium channel subunit beta-2 (Rattus norvegicus) (P62483 whole entry, looked up): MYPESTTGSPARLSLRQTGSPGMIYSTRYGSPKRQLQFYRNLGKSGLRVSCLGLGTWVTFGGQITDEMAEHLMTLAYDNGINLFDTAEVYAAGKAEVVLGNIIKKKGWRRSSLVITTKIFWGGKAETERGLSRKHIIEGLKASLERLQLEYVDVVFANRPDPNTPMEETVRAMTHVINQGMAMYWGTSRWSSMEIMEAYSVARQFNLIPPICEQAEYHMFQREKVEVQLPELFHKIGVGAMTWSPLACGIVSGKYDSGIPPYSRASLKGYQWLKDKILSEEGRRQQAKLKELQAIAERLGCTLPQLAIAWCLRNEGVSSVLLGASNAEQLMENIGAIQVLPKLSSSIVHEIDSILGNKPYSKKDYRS

[5] = target: Voltage-gated potassium channel subunit beta-2 (Rattus norvegicus) (UniProt P62483); assay: KvBeta positive modulators, primary screen, biochemical, NADPH fluorescence (AID 623;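 active = NADPH fluorescence slope more negative than the mean of all samples by about 3 SD, 99.7% confidence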;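 note: fluorescence intensity change per second fitted from 20 to 320 s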); conditions: Recombinant KvBeta, NADPH fluorescence decrease slope, 10 min; at 10 µM; stronger effect = lower value
[6] = target: Alpha-2C adrenergic receptor (Homo sapiens) (UniProt P18825); assay: modulators of alpha2C/GIRK thallium flux, primary screen, cell-based, HEK293 alpha2C/GIRK1/2 (AID 624); conditions: thallium flux BTC fluorescence, at 10 µM, actives lie on both sides;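 note: slope of fluorescence ratio to pre-addition baseline per second over 15 to 24 s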
Chain of Alpha-2C adrenergic receptor (Homo sapiens) (P18825 whole entry, looked up): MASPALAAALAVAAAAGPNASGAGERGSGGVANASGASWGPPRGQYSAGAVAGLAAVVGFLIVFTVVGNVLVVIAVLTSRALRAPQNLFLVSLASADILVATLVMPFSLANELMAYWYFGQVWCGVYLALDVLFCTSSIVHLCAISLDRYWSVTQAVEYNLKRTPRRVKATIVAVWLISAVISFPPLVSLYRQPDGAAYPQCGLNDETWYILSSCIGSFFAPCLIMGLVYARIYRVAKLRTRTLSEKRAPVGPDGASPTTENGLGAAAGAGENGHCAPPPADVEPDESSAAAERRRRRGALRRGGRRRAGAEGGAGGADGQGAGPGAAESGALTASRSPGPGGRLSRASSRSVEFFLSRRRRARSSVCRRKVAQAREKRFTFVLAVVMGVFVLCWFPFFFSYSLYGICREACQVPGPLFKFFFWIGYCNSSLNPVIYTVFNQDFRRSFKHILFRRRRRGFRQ

[7] = inhibitors of larval lipid processing in zebrafish, primary screen, whole organism, PED6 fluorescence, gall bladder and intestine (AID 686;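 active = a full or partial loss of lipid-probe fluorescence in the fish gall bladder, intestine or both, judged by eye; inactive = no fluorescence loss, or compound toxic to the fish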;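 note: larvae 5 to 7 days old with five fish per well; signal comes from phospholipase A2 cleavage of quenched PED6 carried via bile; overnight exposure to compound and PED6 before scoring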); conditions: Zebrafish larvae PED6 lipid processing, fluorescence scoring; screened at 20 µM (by protocol)
How it was run: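 system = live zebrafish larvae aged 5-7 days, whole organism | probe or stimulus = ingested quenched lipid PED6 at 100 nM | doses = 20 µM single dose | timing = overnight exposure | detection = fluorescence microscopy with visual scoring of gall bladder and intestine | read-out = visual per-well fluorescence inhibition score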

[8] = inhibitors of Sendai virus-induced IRF3 signaling, primary screen, TLR/RLR signaling modifier project, cell-based, Sendai virus stimulus, luciferase, 10K MLSCN set (AID 602276;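 active = inhibition at or above 50% at 10 µM; inactive = inhibition below 50%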;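 note: firefly luciferase from ISG56 promoter only with Renilla not read in this screen; 0% = Sendai virus plus DMSO and 100% = medium plus DMSO without virus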); conditions: HEK293 RL24 IRF3 luciferase reporter, at 10 µM, stronger effect = higher value
[9] = inhibitors of poly I:C-induced TLR3 signaling, primary screen, cell-based, poly I:C stimulus, luciferase, 10K MLSCN set (AID 602277;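 active = inhibition of the reporter signal at or above 50%; inactive = inhibition below 50%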); conditions: HEK293-TLR3 RL24 IRF3 luciferase reporter, at 10 µM, stronger effect = higher value

| SMILES | cell count [1] | inhibition [1] | inhibition of aggregation [2] | nuclei count [2] [%] | inhibition [3] | nuclei count [3] [%] | fluorescence slope [4] | NADPH fluorescence slope [5] | slope [6] | outcome [7] | inhibition [8] | inhibition [9] |
| --- | --- | --- | --- | --- | --- | --- | --- | --- | --- | --- | --- | --- |
| C=CCN(CC=C)C(=O)Nc1cc(Cl)ccc1OC | 373 | 0.5% (inactive) | -7.2% (inactive) | 103 | -87.7% (inactive) | 111 | -0.402 (inactive) | -3.2e-05 (inactive) | 0.0044 (inactive) | inactive | 4.56% (inactive) | -3.97% (inactive) |
| CCCn1nnc(NCc2ccc(OCc3cccs3)c(OC)c2)n1 | 226 | -5.8% (inactive) | 7.5% (inactive) | 90 | -51.4% (inactive) | 99 | -0.467 (inactive) | -3.7e-05 (inactive) | 0.00561 (inactive) | inactive | 8.88% (inactive) | 6.19% (inactive) |
| Cc1ccc(OCC2Cn3c(nc4c3c(=O)n(C)c(=O)n4C)O2)cc1 (centres undefined) | 423 | 1.8% (inactive) | 22.4% (inactive) | 104 | -13.1% (inactive) | 120 | -0.406 (inactive) | -2.7e-05 (inactive) | 0.00486 (inactive) | inactive | 17.1% (inactive) | 11.7% (inactive) |
| CC(C)OC(=O)c1cc(NC(=O)C2C3CCC(O3)C2C(=O)O)cc(C(=O)OC(C)C)c1 (centres undefined) | 418 | 4.2% (inactive) | 7.3% (inactive) | 108 | -49.1% (inactive) | 113 | -0.454 (inactive) | -5.2e-05 (inactive) | 0.00511 (inactive) | inactive | 20.3% (inactive) | 13.2% (inactive) |
| O=C(NC1CCS(=O)(=O)C1)OC1CCCCC1 (centres undefined) | 419 | -1.2% (inactive) | 2% (inactive) | 111 | -91.7% (inactive) | 105 | -0.468 (inactive) | -5.2e-05 (inactive) | 0.0056 (inactive) | inactive | 10.9% (inactive) | 3.54% (inactive) |
| CCCNC(=O)N1CCN(S(=O)(=O)c2ccc(C)c(C)c2)CC1 | 412 | -0.4% (inactive) | -16.1% (inactive) | 105 | -28.8% (inactive) | 103 | -0.486 (inactive) | -5.4e-05 (inactive) | 0.00557 (inactive) | inactive | -6.27% (inactive) | -8.98% (inactive) |
| COC(=O)c1ccc(CSc2nnnn2Cc2ccccc2)cc1 | 341 | 3% (inactive) | -32.1% (inactive) | 108 | -32.4% (inactive) | 104 | -0.322 (inactive) | 3.4e-06 (inactive) | 0.00496 (inactive) | inactive | 9.31% (inactive) | 37.9% (inactive) |
| COc1ccc2cc(C#N)c(N3CCN(Cc4nnnn4CCC(C)C)CC3)nc2c1 | 363 | 7% (inactive) | 20.7% (inactive) | 85.8 | -5.8% (inactive) | 78.1 | -0.379 (inactive) | -3.8e-05 (inactive) | 0.00501 (inactive) | inactive | 12.8% (inactive) | -2.3% (inactive) |
| CCOC(=O)C1CCN(CC(=O)Nc2c(C(=O)OC)[nH]c3ccc(Cl)cc23)CC1 | 340 | 4.8% (inactive) | -27.5% (inactive) | 104 | -29.3% (inactive) | 107 | -0.383 (inactive) | -6.2e-05 (inactive) | 0.00328 (inactive) | inactive | 8.17% (inactive) | -16.2% (inactive) |
| Cc1ccc(S(=O)(=O)N2CCN(C(=O)CSc3nc4ccccc4c(=O)[nH]3)CC2)c(C)c1 | 541 | -30.9% (inactive) | -12.7% (inactive) | 113 | -13.1% (inactive) | 130 | -0.331 (inactive) | 1.8e-05 (inactive) | 0.00493 (inactive) | inactive | 8.86% (inactive) | 4.21% (inactive) |
| Nn1c(SCC(=O)Nc2ccccc2)nnc1-c1cccnc1 | 502 | -4.8% (inactive) | 11% (inactive) | 126 | 7% (inactive) | 118 | -0.363 (inactive) | -3.7e-05 (inactive) | 0.00741 (inactive) | inactive | -6.03% (inactive) | -3.73% (inactive) |
| COc1ccc(CSCCN)cc1Cl | 431 | -3.8% (inactive) | -22.4% (inactive) | 104 | 27.2% (inactive) | 107 | -0.4 (inactive) | -9.7e-05 (inactive) | 0.00556 (inactive) | inactive | -7.54% (inactive) | -8.95% (inactive) |
| Cc1ccc(C)n1-c1ccc(-n2cnnn2)cc1 | 572 | -1.6% (inactive) | -8.3% (inactive) | 86.5 | -24.4% (inactive) | 50.8 | -0.366 (inactive) | -5.9e-05 (inactive) | 0.00396 (inactive) | inactive | 8.71% (inactive) | 9.74% (inactive) |
| CCN(C(=O)c1ccnc(C(C)(C)C)c1)c1ccccc1 | 334 | 4.4% (inactive) | -6.8% (inactive) | 99.8 | -63.1% (inactive) | 128 | -0.385 (inactive) | -1.8e-05 (inactive) | 0.0045 (inactive) | inactive | 13.6% (inactive) | 11.3% (inactive) |
| CC1Oc2ccccc2N(Cc2ccccc2Cl)C1=O (centres undefined) | 630 | 15.4% (inactive) | -11.1% (inactive) | 59.5 | -90.8% (inactive) | 106 | -0.475 (inactive) | -5.9e-05 (inactive) | 0.00421 (inactive) | inactive | -20.2% (inactive) | -52.6% (inactive) |
| COc1ccc(OCCOC(=O)c2cccc(-n3cnnn3)c2)cc1 | 289 | 4.4% (inactive) | 8.2% (inactive) | 92.8 | -5.5% (inactive) | 112 | -0.462 (inactive) | -4.8e-05 (inactive) | 0.00521 (inactive) | inactive | -2.23% (inactive) | -15.7% (inactive) |
| Cc1[nH]nc(-c2ccc(O)c(C)c2O)c1-c1cnn(-c2ccccc2)c1 | 345 | 1.5% (inactive) | 10.3% (inactive) | 111 | 45.5% (inactive) | 97.8 | -0.438 (inactive) | -2.4e-05 (inactive) | 0.00436 (inactive) | inactive | 11.4% (inactive) | 5.23% (inactive) |
| Cn1c(=O)c2c(nc(N3CCN(c4ccccc4)CC3)n2CCCc2ccccc2)n(C)c1=O | 702 | 1.4% (inactive) | -15.2% (inactive) | 99.1 | 20.4% (inactive) | 96.5 | -0.339 (inactive) | -3.2e-05 (inactive) | 0.00552 (inactive) | inactive | 10.7% (inactive) | -10.5% (inactive) |
| COc1ccc(NC(=O)Nc2ccc(N3CCCC3=O)cc2)cc1OC | 462 | 4% (inactive) | -6.3% (inactive) | 102 | -4.9% (inactive) | 120 | -0.368 (inactive) | -3.2e-05 (inactive) | 0.0047 (inactive) | inactive | 4.01% (inactive) | -16.1% (inactive) |
| COc1ccc(S(=O)(=O)Nc2ccc(Cl)cn2)c(C)c1C | 482 | -29.6% (inactive) | -3.5% (inactive) | 62 | -46.8% (inactive) | 98.5 | -0.387 (inactive) | -4.6e-05 (inactive) | 0.00866 (inactive) | inactive | 11.2% (inactive) | 1.09% (inactive) |
| COC(=O)C1=C(C)N(Cc2ccco2)C(=O)C1 | 302 | 0.7% (inactive) | 26.2% (inactive) | 99.6 | -12.5% (inactive) | 101 | -0.42 (inactive) | -3.5e-05 (inactive) | 0.00527 (inactive) | inactive | 8.55% (inactive) | 8.79% (inactive) |
| CC(C)(C)NS(=O)(=O)c1ccc(CCC(=O)O)cc1 | 395 | 4.2% (inactive) | -0.1% (inactive) | 82.6 | -68.6% (inactive) | 110 | -0.456 (inactive) | -4.3e-05 (inactive) | 0.00422 (inactive) | inactive | 9.55% (inactive) | 4.51% (inactive) |
| CCn1c(=N)n(CC(=O)c2ccco2)c2ccccc21 | 407 | -11.8% (inactive) | 22.6% (inactive) | 68 | 52.9% (active) | 83.4 | -0.391 (inactive) | -5.5e-05 (inactive) | 0.00452 (inactive) | inactive | 4.56% (inactive) | 2.85% (inactive) |
| COC(=O)Nc1sccc1C(=O)Nc1sccc1C(=O)OC | 330 | -0.2% (inactive) | 23.3% (inactive) | 96.8 | 17.9% (inactive) | 95.9 | -0.431 (inactive) | -3.4e-05 (inactive) | 0.00336 (inactive) | inactive | 1.3% (inactive) | -4.09% (inactive) |
| Cc1cc(C)nc(N2CCC(C(=O)Nc3ccc(Oc4ccccc4)cc3)CC2)n1 | 706 | -15% (inactive) | -11% (inactive) | 122 | -54.3% (inactive) | 116 | -0.432 (inactive) | -5.6e-05 (inactive) | 0.00595 (inactive) | inactive | 13% (inactive) | 11% (inactive) |
| Cn1c(C(=O)NCc2cccnc2)cc2sccc21 | 560 | -4.9% (inactive) | 1.2% (inactive) | 104 | -25% (inactive) | 110 | -0.436 (inactive) | 3.4e-05 (inactive) | 0.00497 (inactive) | inactive | -11.9% (inactive) | -21.5% (inactive) |
| CCCCn1c(SCc2ccc(Cl)cc2)nc2c1c(=O)[nH]c(=O)n2C | 396 | 9% (inactive) | 8.8% (inactive) | 109 | -1.3% (inactive) | 98.4 | -0.347 (inactive) | -4.9e-05 (inactive) | 0.00466 (inactive) | inactive | 10.9% (inactive) | 14.5% (inactive) |
